M1 PAM parental = nonselective activator or artifact in parental CHO-K1 calcium assay. AID 602247. hit rate 0.02% among 360,000. ATP EC20, Fluo-8 calcium fluorescence; 0% at ATP EC20, 100% at ATP max. activation, % at 3 µM;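 active = activation above the run cutoff, the mean activation of all test compounds plus 3 SD, cut at about 40% in these data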;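 note: peak over basal fluorescence ratio in a 140 s read after ATP addition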
CHO parental Ca = signal in parental CHO cells, OX1R antagonist counter-screen; parental CHO-K1, ATP-induced calcium, Fluo-8 fluorescence; hit rate 0.63% among 330,000; inhibition, % at 5.6 µM;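 active = inhibition above that plate's mean sample inhibition plus 3 SD, cut at about 26% in these data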;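 note: 0% = ATP-challenged DMSO wells and 100% = DMSO wells without ATP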
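Material: parental CHO cells / Compound: single nominal dose of 5.6 µM per compound / Signal: Fluo-8 fluorescence / Replicates: singlicate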
OX1R antag-1 = blocks the human orexin 1 receptor; O43613; AID 485270; inhibition, % at 6.6 µM; hit rate 1.8% among 330,000; OX1R-expressing cells, FRET antagonist read-out; in the data active = inhibition mostly above about 38%, no sharp cut-off; inactive = mostly below about 40%;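 note: 0% = agonist challenge alone and 100% = reference antagonist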
Target sequence (O43613 whole entry, looked up): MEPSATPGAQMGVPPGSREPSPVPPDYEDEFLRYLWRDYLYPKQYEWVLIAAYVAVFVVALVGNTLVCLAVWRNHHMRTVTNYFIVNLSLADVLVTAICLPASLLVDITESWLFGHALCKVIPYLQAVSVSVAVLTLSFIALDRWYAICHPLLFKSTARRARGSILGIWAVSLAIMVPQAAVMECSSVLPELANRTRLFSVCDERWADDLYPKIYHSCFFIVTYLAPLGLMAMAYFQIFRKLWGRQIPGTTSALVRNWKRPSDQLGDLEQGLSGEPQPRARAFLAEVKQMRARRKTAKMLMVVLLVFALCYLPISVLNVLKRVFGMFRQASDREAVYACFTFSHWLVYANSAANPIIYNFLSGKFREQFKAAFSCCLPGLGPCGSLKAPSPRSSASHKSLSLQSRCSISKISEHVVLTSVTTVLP
OX1R antag-2 = antagonists of human orexin 1 receptor; AID 434989; CHO/OX1R cells, Fluo-8 calcium fluorescence, orexin A; inhibition, % at 5 µM; hit rate 0.43% among 330,000; O43613;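 active = inhibition above its plate's threshold, mean inhibition of all tested compounds on the plate plus 3 SD, cut at about 37% in these data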;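 note: 0% = orexin A challenge wells and 100% = SB-334867-A antagonist wells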
M1 ag parental = M1 agonist counterscreen hit in parental CHO-K1 cells | Fluo-8 calcium fluorescence; scaled to maximal ATP response, vehicle zero | activation, % at 3 µM | hit rate 0.48% among 360,000 | AID 602248; in the data active = activation above about 15%;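 note: untransfected CHO-K1 host cells lacking M1 receptor as counterscreen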
CHO-K1 Ca antag = M1 antagonist counterscreen hit in parental CHO-K1 cells. ATP-induced calcium, Fluo-8 fluorescence. inhibition, % at 3 µM. hit rate 0.6% among 360,000. AID 602250;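 active = inhibition above a per-plate cutoff, the plate's mean sample inhibition plus 3 SD, cut at about 24% in these data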;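 note: 0% = DMSO plus EC80 ATP and 100% = DMSO alone without ATP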
OX1R HTRF confirm = OX1R (human) antagonism, HTRF confirmed | shares compounds with OX1R antag-1 | OX1R-expressing cells, HTRF antagonist assay | inhibition, % at 6.6 µM | hit rate 49% among 1,800 | AID 492964; in the data active = inhibition above about 55%;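 note: CHO cells expressing OX1R stimulated with orexin A at about EC80; 0% = agonist challenge alone and 100% = reference antagonist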
CHO-K1 HTRF = counter-screen: parental CHO-K1 HTRF response; parental CHO-K1 cells, HTRF counterscreen; shares compounds with OX1R antag-1; AID 493232; hit rate 48% among 1,800; inhibition, % at 6.6 µM; in the data active = inhibition above about 17%;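 note: 0% = agonist challenge with vehicle and 100% = vehicle alone without agonist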
The depositor's hits bear a star; / = no result given; + = active, no number. This is a sample that favours compounds with a hit; in the whole collection about 2.9% have one here.

SMILES	M1 PAM parental	CHO parental Ca	OX1R antag-1	OX1R antag-2	M1 ag parental	CHO-K1 Ca antag	OX1R HTRF confirm	CHO-K1 HTRF
O=C(c1ccc(F)cc1)N1CCN(C(=O)c2ccc([N+](=O)[O-])cc2)CC1	-15	-6	86*	-23	0	4	44	34*
O=P(O)(Cc1ccccc1)Cc1ccccc1	16	-5	11	-2	0	-8	/	/
COc1ccc(C(=O)N/C(=C\c2cn(C)c3ccccc23)C(=O)N2CCN(C)CC2)cc1OC	4	-16	6	-14	0	5	/	/
O=[N+]([O-])c1ccc(-n2cc(-c3ccccc3)nn2)cc1	10	-5	19	-1	1	-14	/	/
O=C(NCCCCC(NC(=O)c1ccc([N+](=O)[O-])cc1)C(=O)O)c1ccc([N+](=O)[O-])cc1 (stereo not drawn)	13	-12	137*	-12	0	-6	37	58*
O=C(Nc1ncccn1)c1cc([N+](=O)[O-])cc([N+](=O)[O-])c1	30	4	107*	-2	1	-14	58*	72*
CCC1(C)N=c2c(c(=O)n(C)c(=O)n2C)=NO1 (stereo not drawn)	24	-5	123*	4	1	-9	21	26*
CCOC(=O)c1ccc(Nc2cc(C)nc(-c3ccccc3)n2)cc1	13	8	83*	26	2	11	29	15
CS(=O)(=O)c1nc(-c2ccc(Br)cc2)cc(-c2ccccc2)c1C#N	-1	13	1	15	0	-5	/	/
NC(=O)c1ccc(N=C2C(=O)Nc3ccc([N+](=O)[O-])cc32)cc1	4	-12	84*	-8	0	-16	64*	72*
O=C(Nc1ccc(Cl)c(-c2nc3ccccc3[nH]2)c1)c1ccc2c(c1)OCO2	16	-19	82*	-26	4	-7	84*	9
Cc1ccc(OCC(=O)NCc2cccs2)c([N+](=O)[O-])n1	-7	0	24	-4	0	7	/	/
CCC(=O)Nc1ccccc1Nc1cc(C#N)c(C#N)cc1[N+](=O)[O-]	12	-20	+	-17	0	-7	59*	72*
Cc1ccc(/C=C2/Sc3ccccc3N(CC(=O)NCCCOC(C)C)C2=O)cc1	19	-20	84*	27	3	-1	70*	5
CCN(C(=O)COC(=O)c1cccnc1SC)C1CCS(=O)(=O)C1 (stereo not drawn)	4	-2	11	-31	0	-5	/	/
Cc1ccc2nc(SCC(=O)c3ccc(O)cc3O)[nH]c2c1	6	3	81*	3	2	-3	79*	-5
Cn1cnnc1SCc1ccc(C(=O)N=Nc2c(O)n(C)c3ccccc23)cc1	27	-19	139*	-15	3	-3	54	62*
COCCCNC(=O)Cc1c(C)c2c(cc(C)c3c(C(C)(C)C)coc32)oc1=O	13	-22	2	-28	3	-22	/	/
CC1CCC(C(C)C)C(OC(=O)CSc2nccc(=O)[nH]2)C1 (stereo not drawn)	6	-3	12	-10	0	-1	/	/
O=C(c1cccc2ccccc12)N1CCCCC1	-4	4	1	-10	0	-5	/	/
N#CC1=C(N)Oc2cc(O)ccc2C1c1ccncc1 (stereo not drawn)	9	-8	111*	2	0	7	13	-6
COCCN1C(=O)c2ccc(C(=O)NCc3ccco3)cc2C1=O	4	-4	33	-15	1	11	/	/
O=C(COc1ccc2ccccc2c1Br)Nc1cccnc1	1	-14	1	-6	8	-6	/	/
Cc1cc(=O)n2[nH]c(=O)c(N=Nc3ccccc3)c2[nH]1	12	-5	126*	-3	0	5	49	58*
COC(=O)/C=C/c1cnc[nH]1	13	1	7	-6	1	-11	/	/

Bioassay records from PubChem BioAssay.
